Test results from the array DNA melting data of Ke et al. (doi:10.1101/2024.01.08.574731).

Key:
[1] = melting temperature; fluorescence melt of hairpins on a sequencing array, two-state fit, raised by 9.35 °C to match UV melts; conditions: sodium 0.088 M
Summary of the method: (§1)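 To match UV melts, fitted temperatures were raised by 9.35 °C. These fits were bootstrapped two-state models that gave melting temperature and folding enthalpy, combined by inverse variance over four replicates. The input was normalised Cy3 fluorescence of library hairpins with annealed Cy3 and quencher oligos on a sequenced MiSeq flow cell, imaged in 50 mM Na-HEPES pH 8.0, 25 mM NaCl in 2.5 °C steps up to 60 °C.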

[2] = folding enthalpy; higher = less favourable; fluorescence melt of hairpins on a sequencing array, two-state fit; conditions: sodium 0.088 M
Summary of the method: as §1

Row | Sequence | Tm [1] [°C] | folding enthalpy [2] [kcal/mol]
1 | GTTAACGGAAACGTTAGC (.(((((....))))).) | 42.9 | -21.3
2 | GTTAAGCGAAAGCTAAC (((.(((....)))))) | 44.4 | -18.5
3 | GTTAAGCGAAAGCTCAAC (((.(((....))).))) | 37.6 | -16.7
4 | GTTAAGGGAAACCTTAGC (.(((((....))))).) | 34.8 | -23.4
5 | GTTAATCGAAAGATAAC (((.(((....)))))) | 30.1 | -16.8
6 | GTTAATCGAAAGATCAAC (((.(((....))).))) | 30.2 | -14.7
7 | GTTAATCGAAAGATGAAC (((.(((....))).))) | 38.3 | -25.1
8 | GTTACACGAAAGTGAAAC (((.(((....))).))) | 45.3 | -23.6
9 | GTTACAGCGAAAGCTAAC (((..(((....)))))) | 28.2 | -11.1
10 | GTTACCCGAAAGGGAAAC (((.(((....))).))) | 48.6 | -21.6
11 | GTTACCGAAAGGTAAAC ((((((....))).))) | 48 | -15.7
12 | GTTACCGAAAGGTACAAC ((((((....)))..))) | 31.2 | -10.9
13 | GTTACCGAAAGGTGGAAC ((((((....)))..))) | 28.1 | -10.2
14 | GTTACCGAAAGGTTCAAC ((((((....)))..))) | 25 | -8.36
15 | GTTACCGGAAACAGTAAC (((((.(....).))))) | 32.8 | -17.2
16 | GTTACGAAAGTAAC (((((....))))) | 54.7 | -30
17 | GTTACGGGAAACCGTGAC ((.((((....)))).)) | 49.8 | -29.8
18 | GTTACTCGAAAGAGAAC (((.(((....)))))) | 31.5 | -13.7
19 | GTTACTGGAAACAGTAGC (.(((((....))))).) | 40.3 | -24.2
20 | GTTAGCCGAAAGGCAAC (((.(((....)))))) | 49.3 | -13.5
21 | GTTAGCCGAAAGGCCAAC (((.(((....))).))) | 40.3 | -16
22 | GTTAGCGAAAGCTACAAC ((((((....)))..))) | 30.4 | -8.63
23 | GTTAGCGAAAGCTAGAAC ((((((....)))..))) | 31.5 | -10

Row | Sequence | Tm [1] [°C] | folding enthalpy [2] [kcal/mol]
24 | GTTAGGCGAAAGCCAAC (((.(((....)))))) | 50.7 | -12.7
25 | GTTAGGCGAAAGCCCAAC (((.(((....))).))) | 37.2 | -13.8
26 | GTTAGGGCGAAAGCCAAC (((..(((....)))))) | 29.3 | -8.42
27 | GTTAGTGCGAAAGCAAAC (((..(((....)))))) | 28.3 | -10.6
28 | GTTATACGAAAGTAAAAC (((.(((....))).))) | 32.2 | -20.2
29 | GTTATAGGAAACTATAAC (((((((....))))))) | 45.4 | -35.5
30 | GTTATAGGAAACTGTAAC ((((.((....)).)))) | 34 | -27.2
31 | GTTATATCGAAAGATAAC (((..(((....)))))) | 27.7 | -11.2
32 | GTTATCGAAAGATAAAAC ((((((....)))..))) | 26.5 | -9.3
33 | GTTATCGAAAGATTAAC ((((((....))).))) | 29.5 | -15.1
34 | GTTATCGGAAACGACAAC (((.(((....))).))) | 36.4 | -19.8
35 | GTTATCGGAAACGATAGC (.(((((....))))).) | 43.4 | -21.5
36 | GTTATGAAAATAAC (((((....))))) | 38.6 | -16.9
37 | GTTATGTCGAAAGACAAC (((..(((....)))))) | 28.5 | -10.6
38 | GTTATTCGAAAGAACAAC (((.(((....))).))) | 30.5 | -20.6
39 | GTTCAACCGAAAGGTAAC (((..(((....)))))) | 26.7 | -11.7
40 | GTTCAAGGAAACTTAAAC (((.(((....))).))) | 29 | -10.5
41 | GTTCACCGAAAGGTAAAC (((.(((....))).))) | 40.5 | -20.4
42 | GTTCACGAAAGTGAAAC ((((((....))).))) | 46.1 | -16.3
43 | GTTCACGAAAGTGCGAAC ((((((....)))..))) | 31.6 | -10.7
44 | GTTCACGAAAGTGGAAAC ((((((....)))..))) | 30.9 | -13.4
45 | GTTCACGAAAGTGGAAC ((((((....))).))) | 45.4 | -19.1
46 | GTTCACGAAAGTGGTAAC ((((((....)))..))) | 25.6 | -12.5

Row | Sequence | Tm [1] [°C] | folding enthalpy [2] [kcal/mol]
47 | GTTCACGCGAAAGCGAAC (((..(((....)))))) | 32.7 | -10.2
48 | GTTCAGCGAAAGCTAAC (((.(((....)))))) | 36.4 | -13.8
49 | GTTCAGGGAAACCTGAGC (.(((((....))))).) | 46.6 | -22.5
50 | GTTCATCGAAAGATAAAC (((.(((....))).))) | 31.5 | -18.1
51 | GTTCATCGAAAGATTAAC (((.(((....))).))) | 32.6 | -34.2
52 | GTTCATGGAAACATGAAC (((((((....))))))) | 58.2 | -49.9
53 | GTTCATGGAAACATGAGC (.(((((....))))).) | 43.9 | -23.4
54 | GTTCCAGGAAACCGGAAC (((((.(....).))))) | 45.6 | -45.4
55 | GTTCCCGAAAGGGGAAAC ((((((....)))..))) | 37.2 | -11.8
56 | GTTCCCGAAAGGGGAAC ((((((....))).))) | 57.4 | -20.8
57 | GTTCCCGAAAGGGGGAAC ((((((....)))..))) | 48.4 | -19.3
58 | GTTCCCGGAAACGGAAAC (((.(((....))).))) | 41.1 | -24.4
59 | GTTCCTCGAAAGAGAAAC (((.(((....))).))) | 38.1 | -20.3
60 | GTTCGCGAAAGCGAGAAC ((((((....)))..))) | 42.3 | -9.97
61 | GTTCGCGAAAGCGTAAAC ((((((....)))..))) | 31.9 | -10.3
62 | GTTCGCGCGAAAGCGAAC (((..(((....)))))) | 60.5 | -28.1
63 | GTTCGCGGAAACGCAAAC (((.(((....))).))) | 43.7 | -20.8
64 | GTTCGGACGAAAGTCAAC (((..(((....)))))) | 29.1 | -9.64
65 | GTTCGGCGAAAGCCTAAC (((.(((....))).))) | 43 | -19.2
66 | GTTCGGGGAAACCCGAAC (((((((....))))))) | 69 | -39.6
67 | GTTCGTCGAAAGACTAAC (((.(((....))).))) | 41.3 | -22.2
68 | GTTCGTGGAAACATGAGC (.((.((....)).)).) | 31.6 | -18.1
